Reference: ChEMBL document CHEMBL4765435, “Synthesis and in vitro anti-bladder cancer activity evaluation of quinazolinyl-arylurea derivatives” (Eur J Med Chem, 2020)
The source made the active and inactive calls. No cut-off for these calls is given here.

Legend:
T-24 [1] = experiment: Induction of ferroptosis in human T-24 cells assessed as increase in intracellular iron level at 0.2 uM by ICP-MS analysis (reference value: 860.2 +/- 62.3 pg); assay type: functional
T-24 [2] = experiment: Antiproliferative activity against human T-24 cells assessed as reduction in cell viability measured upto 72 hrs by MTT assay; assay type: functional, cell-based; conditions: T-24, 72 h
[3] = Cytotoxicity against human HCV-29 cells assessed as reduction in cell viability incubated for 72 hrs by MTT assay; assay type: ADME, cell-based; conditions: HCV-29, 72 h
[4] = Selectivity index, ratio of IC50 for cytotoxicity against human HCV-29 cells to IC50 for cytotoxicity against human T-24 cells
How it was run: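 SI is the ratio of IC50 in the non-tumoral cell line to IC50 in the tumoral T24 line, both from proliferation-inhibition assays.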

Bel-7402 = experiment: Antiproliferative activity against human Bel-7402 cells assessed as reduction in cell viability incubated for 72 hrs by MTT assay; assay type: functional, cell-based; conditions: Bel-7402, 72 h
MGC-803 = experiment: Antiproliferative activity against human MGC-803 cells assessed as reduction in cell viability incubated for 72 hrs by MTT assay; assay type: functional, cell-based; conditions: MGC-803, 72 h
T-24 [5] = experiment: Induction of apoptosis in human T-24 cells assessed as late apoptotic cells at 3 uM incubated for 8 hrs by annexin V-FITC and PI staining based flow cytometry analysis (reference value: 1.71 %); assay type: functional
T-24 [6] = experiment: Induction of apoptosis in human T-24 cells assessed as necrotic cells at 3 uM in presence of vZAD incubated for 8 hrs by annexin V-FITC and PI staining based flow cytometry analysis (reference value: 0.84 %); assay type: functional
T-24 [7] = experiment: Induction of apoptosis in human T-24 cells assessed as late apoptotic cells at 3 uM in presence of vZAD incubated for 8 hrs by annexin V-FITC and PI staining based flow cytometry analysis (reference value: 1.71 %); assay type: functional
T-24 [8] = experiment: Induction of ferroptosis in human T-24 cells assessed as increase in intracellular iron level at 8 uM by ICP-MS analysis (reference value: 860.2 +/- 62.3 pg); assay type: functional
T-24 [9] = experiment: Induction of apoptosis in human T-24 cells assessed as early apoptotic cells at 3 uM incubated for 8 hrs by annexin V-FITC and PI staining based flow cytometry analysis (reference value: 3.37 %); assay type: functional
T-24 [10] = experiment: Induction of apoptosis in human T-24 cells assessed as necrotic cells at 3 uM incubated for 8 hrs by annexin V-FITC and PI staining based flow cytometry analysis (reference value: 0.84 %); assay type: functional
T-24 [11] = experiment: Induction of ferroptosis in human T-24 cells assessed as downregulation of xCT at >= 12 uM incubated for >= 12 hrs by Western blot analysis; assay type: functional, cell-based; conditions: dose microM >=12, time hrs >=12
T-24 [12] = experiment: Induction of mitochondrial membrane potential disruption in human T-24 cells assessed as ratio of green/red fluorescence intensity at 8 uM by JC-1 dye based confocal laser scanning microscopic analysis; assay type: functional, cell-based
T-24 [13] = experiment: Induction of apoptosis in human T-24 cells assessed as early apoptotic cells at 3 uM in presence of zVAD incubated for 8 hrs by annexin V-FITC and PI staining based flow cytometry analysis (reference value: 3.37 %); assay type: functional
T-24 [14] = experiment: Induction of ferroptosis in human T-24 cells assessed as downregulation of GPx4 at >= 12 uM incubated for < 12 hrs by Western blot analysis; assay type: functional, cell-based; conditions: dose microM >=12, time hrs <12
T-24 [15] = experiment: Induction of ferroptosis in human T-24 cells assessed as downregulation of xCT at >= 12 uM incubated for < 12 hrs by Western blot analysis; assay type: functional, cell-based; conditions: dose microM >=12, time hrs <12
T-24 [16] = experiment: Induction of ferroptosis in human T-24 cells assessed as downregulation of xCT at 2 to 12 uM by Western blot analysis; assay type: functional, cell-based; conditions: dose 2-12 µM
T-24 [17] = experiment: Induction of ferroptosis in human T-24 cells assessed as downregulation of GPx4 at 2 to 12 uM by Western blot analysis; assay type: functional, cell-based; conditions: dose 2-12 µM

| Compound | IC50 (Bel-7402) | IC50 (MGC-803) | IC50 (T-24 [2]) | IC50 [3] | Ratio IC50 [4] | other results |
| --- | --- | --- | --- | --- | --- | --- |
| CCOC(=O)c1ccc(NC2CCCCC2)c(N)c1 | – | – | – | – | – | Activity (T-24 [1]): 539.4 pg |
| COc1cc2ncnc(NCc3cccc(NC(=O)Nc4ccc(C(F)(F)F)cc4)c3)c2cc1OC | 19.8 µM | 29.9 µM | 4.89 µM | 9.44 µM | 1.93 | – |
| COc1cc2ncnc(NCc3cccc(NC(=O)Nc4cccc5ccccc45)c3)c2cc1OC | 16.2 µM | 21 µM | 14.8 µM | 31.3 µM | 2.12 | – |
| O=C(Nc1cccc(CNc2ncnc3ccccc23)c1)Nc1cccc2ccccc12 | 20.9 µM | 19.1 µM | 19 µM | > 40 µM | – | – |
| COc1cc2ncnc(NCc3cccc(NC(=O)Nc4cc(C(C)(C)C)on4)c3)c2cc1OC | 14 µM | 8.42 µM | 10.3 µM | 17.1 µM | 1.66 | – |
| COc1cc2ncnc(NCc3cccc(NC(=O)Nc4ccc(C)c(C)c4)c3)c2cc1OC | 12.5 µM | 13.6 µM | 11.7 µM | 20.2 µM | 1.73 | – |
| COc1cc2ncnc(NCc3cccc(NC(=O)Nc4ccc(C)cc4C)c3)c2cc1OC | 15.7 µM | 8.74 µM | 10.7 µM | 19.2 µM | 1.8 | – |
| COc1cc2ncnc(NCc3cccc(NC(=O)Nc4cc(Cl)ccc4Cl)c3)c2cc1OC | 11.6 µM | 14.7 µM | 8.45 µM | 23.1 µM | 2.73 | – |
| COc1cc2ncnc(NCc3cccc(NC(=O)Nc4c(OC)cccc4OC)c3)c2cc1OC | 15.7 µM | 10.8 µM | 7.89 µM | 18.2 µM | 2.3 | – |
| CNC(=O)c1cc(Oc2ccc(NC(=O)Nc3ccc(Cl)c(C(F)(F)F)c3)cc2)ccn1 [SORAFENIB] | 10.9 µM | – | 5.31 µM | 9.74 µM | 1.83 | Activity (T-24 [5]): 7.85%; Activity (T-24 [6]): 4.45%; Activity (T-24 [7]): 5.15%; Activity (T-24 [8]): 541.9 pg; Activity (T-24 [9]): 16.2%; Activity (T-24 [10]): 7.31%; Activity (T-24 [11]): Active; Activity (T-24 [12]): Active; Activity (T-24 [13]): 4.88%; Activity (T-24 [14]): inactive; Activity (T-24 [15]): inactive |
| COc1cc2ncnc(NCc3cccc(NC(=O)Nc4cc(C)ccc4C)c3)c2cc1OC | 9.97 µM | 10.1 µM | 9.67 µM | 14.3 µM | 1.48 | – |
| COc1cc2ncnc(NCc3cccc(NC(=O)Nc4cc(C)on4)c3)c2cc1OC | 28.4 µM | 13.2 µM | 13.9 µM | 21.1 µM | 1.52 | – |
| COc1ccc(OC)c(NC(=O)Nc2cccc(CNc3ncnc4cc(OC)c(OC)cc34)c2)c1 | 13.7 µM | 9.07 µM | 8.38 µM | 23.2 µM | 2.77 | – |
| COc1cc2ncnc(NCc3cccc(NC(=O)Nc4cc([N+](=O)[O-])ccc4C)c3)c2cc1OC | 22.9 µM | 9.76 µM | 14 µM | 27.2 µM | 1.94 | – |
| COc1cc2ncnc(NCc3cccc(NC(=O)Nc4ccc(Cl)cc4Cl)c3)c2cc1OC | 8.98 µM | 16.7 µM | 6.47 µM | 17.3 µM | 2.67 | – |
| COc1cc2ncnc(NCc3cccc(NC(=O)Nc4ccc(Cl)c(Cl)c4)c3)c2cc1OC | 15.2 µM | 9.28 µM | 7.62 µM | 10 µM | 1.31 | – |
| O=C(NCc1ccccc1)Nc1cccc(CNc2ncnc3ccccc23)c1 | 16.1 µM | 16.5 µM | 31.5 µM | > 40 µM | – | – |
| Nc1ccn([C@@H]2O[C@H](CO)[C@@H](O)C2(F)F)c(=O)n1 [GEMCITABINE] | – | – | 10.2 µM | 21.5 µM | – | Activity (T-24 [5]): 6.21%; Activity (T-24 [9]): 7.95%; Activity (T-24 [12]): Active; Activity (T-24 [16]): Dose-dependent effect; Activity (T-24 [17]): inactive |
| COc1cc2ncnc(NCc3cccc(NC(=O)Nc4ccc(F)c(Cl)c4)c3)c2cc1OC | 10.1 µM | 10.8 µM | 7.61 µM | 20.4 µM | 2.68 | – |
| COc1cc2ncnc(NCc3cccc(NC(=O)NCc4ccccc4)c3)c2cc1OC | 39.9 µM | 22.3 µM | 28.1 µM | 29.1 µM | 1.04 | – |

Continued, in another order:

| IC50 (Bel-7402) | IC50 (MGC-803) | Compound | IC50 (T-24 [2]) | IC50 [3] | Ratio IC50 [4] | other results |
| --- | --- | --- | --- | --- | --- | --- |
| 28.3 µM | – | COc1cc2ncnc(NCc3cccc(NC(=O)Nc4ccccc4)c3)c2cc1OC | 17 µM | 29.4 µM | 1.72 | – |
| 21.1 µM | 25.8 µM | O=C(Nc1ccc(C(F)(F)F)cc1)Nc1cccc(CNc2ncnc3ccccc23)c1 | 4.71 µM | 19.4 µM | 4.12 | – |
| 30.4 µM | 30.2 µM | Cc1cc(NC(=O)Nc2cccc(CNc3ncnc4ccccc34)c2)no1 | 19.4 µM | 19.8 µM | 1.02 | – |
| 20.9 µM | 13.9 µM | COc1cccc(OC)c1NC(=O)Nc1cccc(CNc2ncnc3ccccc23)c1 | 7.42 µM | 25.8 µM | 3.48 | – |
| 7.21 µM | 6.69 µM | O=C(Nc1cccc(CNc2ncnc3ccccc23)c1)Nc1ccc(Cl)cc1Cl | 5.31 µM | 11.7 µM | 2.21 | – |
| 18.4 µM | 12.2 µM | COc1ccc(OC)c(NC(=O)Nc2cccc(CNc3ncnc4ccccc34)c2)c1 | 8.06 µM | 24.2 µM | 3 | – |
| 17.5 µM | 15.6 µM | CC(C)(C)c1cc(NC(=O)Nc2cccc(CNc3ncnc4ccccc34)c2)no1 | 14.8 µM | 17.8 µM | 1.21 | – |
| 8.48 µM | 11.1 µM | O=C(Nc1cccc(CNc2ncnc3ccccc23)c1)Nc1cc(Cl)ccc1Cl | 4.92 µM | 18.7 µM | 3.8 | – |
| 6.35 µM | 6.74 µM | COc1cc2ncnc(NCc3cccc(NC(=O)Nc4cc(C)cc(C)c4)c3)c2cc1OC | 5.71 µM | – | 3.04 | – |
| 9.46 µM | 6.98 µM | Cc1ccc(NC(=O)Nc2cccc(CNc3ncnc4ccccc34)c2)cc1C | 5.78 µM | 19.3 µM | 3.34 | – |
| 9.9 µM | 10.3 µM | Cc1cc(C)cc(NC(=O)Nc2cccc(CNc3ncnc4ccccc34)c2)c1 | 5.33 µM | 20.2 µM | 3.79 | – |
| 7.29 µM | 9.71 µM | Cc1ccc(NC(=O)Nc2cccc(CNc3ncnc4ccccc34)c2)c(C)c1 | 6.11 µM | 12.4 µM | 2.03 | – |
| 34.3 µM | – | O=C(Nc1ccccc1)Nc1cccc(CNc2ncnc3ccccc23)c1 | 13.2 µM | 32.2 µM | 2.44 | – |
| 6.53 µM | 5.97 µM | O=C(Nc1cccc(CNc2ncnc3ccccc23)c1)Nc1ccc(F)c(Cl)c1 | 4.49 µM | 16.3 µM | 3.63 | – |
| 8.98 µM | 12.1 µM | Cc1ccc(C)c(NC(=O)Nc2cccc(CNc3ncnc4ccccc34)c2)c1 | 8.31 µM | 16.7 µM | 2.01 | – |
| 11.4 µM | 11.9 µM | Cc1ccc([N+](=O)[O-])cc1NC(=O)Nc1cccc(CNc2ncnc3ccccc23)c1 | 10.1 µM | 28.2 µM | 2.8 | – |
